# Test results: ChEMBL document CHEMBL1145237, “Amide derivatives of 9,11-seco-estra-1,3,5(10)-trien-11-oic acid as modified orally active estrogen agonists with moderate antagonistic activity” (Bioorg Med Chem Lett, 2005)
# Assays:
# Rattus norvegicus = species on record: Rattus norvegicus; experiment: Percent inhibition of ethynylestradiol-induced uterine weight gain in ovariectomized immature rats; design: concentration or dose not given beside the values; details: concentration not given here
# [1] = biological target: T1, Estrogen receptor (Rattus norvegicus) (UniProt P06211+Q62986); experiment: Estrogenic activity in rat uterine weight assay; type: functional
# [2] = biological target: T1, Estrogen receptor (Rattus norvegicus)
# [3] = biological target: T1, Estrogen receptor (Rattus norvegicus); experiment: Relative binding affinity for immature rat cytosolic estrogen receptor; type: protein assay
# Summary of the method: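 Rat uterine cytosol receptor (20–21-day-old animals, pH 7.4 Tris-EDTA buffer) was incubated in triplicate for 18 h at 4 °C with fixed [3H]-estradiol and graded competitor concentrations, with DMF ≤5% final. Bound ligand was separated with dextran-coated charcoal and counted. Percent bound versus log concentration was plotted, and the 50%-inhibition concentration was compared with that of estradiol to give RBA.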
# [4] = biological target: T1, Estrogen receptor (Rattus norvegicus); experiment: Estrogenic activity as percent gain in rat uterine weight at 10 mg/kg/day; type: functional, organism-based
# Summary of the method: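 Immature female rats were dosed orally once daily on days 28–30 of age at 10 mg/kg, with a vehicle-only control group. At autopsy on day 31, 24 h after the last dose, vaginal opening and vaginal-smear cornification were scored, and the blotted uterus was weighed fresh. Uterine gain was expressed as percent of vehicle control, as mean ± SEM of at least six observations per group.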
inhibition (Rattus norvegicus) [%],Weight [1] [mg],Weight [2] [mg],RBA [3] [%],Gain [4] [%],SMILES
22.1,40.7,70.9,< 0.001,133,CCCCNC(=O)C[C@@]1(C)C(C2CCc3cc(OC)ccc3C2)CC[C@@H]1OC(C)=O (stereo not given in full)
5.98,87,95.9,< 0.001,441,CCCCCCCCNC(=O)C[C@@]1(C)C(C2CCc3cc(OC)ccc3C2)CC[C@@H]1OC(C)=O (stereo not given in full)
11.7,82.4,90,< 0.001,412,CCCCCCCCCCCCNC(=O)C[C@@]1(C)C(C2CCc3cc(OC)ccc3C2)CC[C@@H]1OC(C)=O (stereo not given in full)
26.1,18.7,67.2,< 0.001,6.63,CCCNC(=O)C[C@@]1(C)C(C2CCc3cc(OC)ccc3C2)CC[C@@H]1OC(C)=O (stereo not given in full)
17.2,23.7,75.3,< 0.001,35.2,CCCCCNC(=O)C[C@@]1(C)C(C2CCc3cc(OC)ccc3C2)CC[C@@H]1OC(C)=O (stereo not given in full)
10,74.3,83.6,< 0.001,422,COc1ccc2c(c1)CCC(C1CC[C@H](OC(C)=O)[C@@]1(C)CC(=O)NCCCc1ccccc1)C2 (stereo not given in full)

# Further lines, the molecule ahead of its results:
SMILES,inhibition (Rattus norvegicus) [%],Weight [1] [mg],Weight [2] [mg],RBA [3] [%],Gain [4] [%]
COc1ccc2c(c1)CCC(C1CC[C@H](OC(C)=O)[C@@]1(C)CC(=O)NCc1ccccc1)C2 (stereo not given in full),14,74.4,87.7,< 0.001,362
COc1ccc2c(c1)CCC(C1CC[C@H](OC(C)=O)[C@@]1(C)CC(=O)NCCc1ccccc1)C2 (stereo not given in full),6.41,19,73,< 0.001,8.57
COc1ccc(NC(=O)C[C@@]2(C)C(C3CCc4cc(OC)ccc4C3)CC[C@@H]2OC(C)=O)cc1 (stereo not given in full),20.2,70.7,77.5,< 0.001,282
COc1ccc2c(c1)CCC(C1CC[C@H](OC(C)=O)[C@@]1(C)CC(=O)Nc1ccccc1)C2 (stereo not given in full),11.5,18,69,< 0.001,2.91
COc1cccc(NC(=O)C[C@@]2(C)C(C3CCc4cc(OC)ccc4C3)CC[C@@H]2OC(C)=O)c1 (stereo not given in full),15.6,84.9,86,< 0.001,428
